TRPC4 agonist: activators of mouse TRPC4 channel, primary screen, Fluo4 calcium, HEK293 TRPC4beta/mu-opioid cells; actives 0.49% (n = 310,000); B-score at 10 µM; AID 2237, 2010; Fluo4 calcium fluorescence; stronger effect = higher value; Short transient receptor potential channel 4 (Mus musculus), Q9QUQ5;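 active means B-score above 5 SD of library B-scores, and initial fluorescence ratio not above library mean plus 5 SD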;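 further: positive B-score marks a calcium rise read as TRPC4 activation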
Target sequence (Q9QUQ5 whole entry, looked up): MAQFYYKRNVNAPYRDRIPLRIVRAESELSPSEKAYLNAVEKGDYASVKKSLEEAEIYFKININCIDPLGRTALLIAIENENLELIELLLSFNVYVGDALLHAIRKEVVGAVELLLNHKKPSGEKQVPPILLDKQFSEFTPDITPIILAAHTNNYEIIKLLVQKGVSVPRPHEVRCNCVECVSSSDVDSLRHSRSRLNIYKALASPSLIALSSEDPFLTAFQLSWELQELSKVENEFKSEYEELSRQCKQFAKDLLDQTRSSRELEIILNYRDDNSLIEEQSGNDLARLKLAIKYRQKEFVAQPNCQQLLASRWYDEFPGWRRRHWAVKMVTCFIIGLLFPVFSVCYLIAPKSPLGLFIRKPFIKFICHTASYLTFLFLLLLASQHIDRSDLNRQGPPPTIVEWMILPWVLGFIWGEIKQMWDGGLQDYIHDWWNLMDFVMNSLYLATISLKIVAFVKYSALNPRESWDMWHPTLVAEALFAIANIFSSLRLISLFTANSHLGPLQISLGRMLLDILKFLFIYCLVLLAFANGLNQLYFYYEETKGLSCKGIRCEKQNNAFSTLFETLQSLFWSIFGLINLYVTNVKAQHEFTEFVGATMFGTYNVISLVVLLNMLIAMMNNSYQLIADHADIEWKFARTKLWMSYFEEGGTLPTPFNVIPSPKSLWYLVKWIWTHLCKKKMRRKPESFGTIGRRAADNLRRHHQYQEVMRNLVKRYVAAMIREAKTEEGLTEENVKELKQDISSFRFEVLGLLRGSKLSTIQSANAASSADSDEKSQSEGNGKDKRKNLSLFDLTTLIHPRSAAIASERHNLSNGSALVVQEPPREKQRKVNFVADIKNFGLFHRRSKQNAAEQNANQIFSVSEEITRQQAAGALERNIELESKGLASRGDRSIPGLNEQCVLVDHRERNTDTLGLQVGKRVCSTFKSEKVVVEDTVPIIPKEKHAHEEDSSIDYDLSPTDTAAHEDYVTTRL
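Material: TRPC4beta and mu-opioid receptor HEK293 stable cells | Incubation: 45 min room-temperature Fluo4 loading, 110 s read | Detection: Kinetic Fluo4 calcium fluorescence | Measure: Integrated baseline-normalised fluorescence ratio, converted to per-well B score | Benchmarks: Low control buffer alone, high control maximal DAMGO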
TRPC6 inhibitor: mouse TRPC6 channel inhibitors, primary screen, cell-based, HEK293, membrane potential dye; Short transient receptor potential channel 6 (Mus musculus), Q61143; ACh-evoked depolarization; stronger effect = lower value; B-score at 10 µM; actives 1.1% (n = 310,000); AID 2553, 2010;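 active means B-score under library mean minus 3 SD, initial fluorescence not abnormally high, positive integrated signal ratio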;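 further: B-score derived from integrated fluorescence ratio over the kinetic read; more negative B-score means stronger inhibition of depolarization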
TRPC4 potent: positive allosteric modulators of TRPC4, primary screen, cell-based, mouse TRPC4beta, HEK293 mu-opioid, Fluo-4 calcium | Short transient receptor potential channel 4 (Mus musculus), Q9QUQ5 | actives 0.42% (n = 310,000) | DAMGO EC20, Fluo-4 Ca2+ flux; stronger effect = higher value | B-score at 10 µM;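 active means B-score of calcium response area above 5 SD of library B-scores, with initial fluorescence ratio within 5 SD of library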;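 further: B-score of integrated fluorescence ratio over time as area under calcium response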
TRPC6 activator: mouse TRPC6 channel activators, primary screen, cell-based, HEK293, membrane potential dye; Short transient receptor potential channel 6 (Mus musculus), Q61143; HEK293-TRPC6 membrane potential dye fluorescence; stronger effect = higher value; B-score at 10 µM; actives 0.13% (n = 310,000); AID 2550, 2010;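 active means B-score of the integrated fluorescence ratio above library mean plus 3 SD, and starting fluorescence ratio within library mean plus 5 SD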;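 further: higher score means more depolarization so channel activation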
TRPC4 inh: inhibitors of mouse TRPC4 channel, primary screen, Fluo4 calcium, HEK293 TRPC4beta/mu-opioid cells | Short transient receptor potential channel 4 (Mus musculus), Q9QUQ5 | B-score at 10 µM | actives 0.39% (n = 300,000) | DAMGO-evoked Fluo4 calcium flux; stronger effect = lower value | AID 2247, 2010;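 active means B-score over 3 SD under the library average, no early fluorescence shift, positive overall ratio signal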
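System: stable TRPC4beta/mu-opioid receptor HEK293 cells; Dosing: single-point compound dosing; Measured by: Fluo4 Ca2+ flux fluorescence; Read-out basis: per-well B score of integrated baseline-normalized Fluo4 ratio.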
* marks the source's active call; other numbers are inactive results; i = inactive; nt = no result given. This is a sample that favours compounds with a hit; in the whole collection about 2.3% have one here.

SMILES	TRPC4 agonist	TRPC6 inhibitor	TRPC4 potent	TRPC6 activator	TRPC4 inh
Cn1c(N2CCN(C(=O)NCc3ccccc3)CC2)nc2ccccc21	i	i	i	i	i
COc1ccc2c(c1)c1ncn(CCCN3CCOCC3)c(=O)c1n2C	i	i	13*	i	i
Cc1ccc(-c2c[n+](CC(=O)Nc3c(C)cccc3C)c3n2CCC3)cc1	i	i	i	i	i
O=C1CN(C(=O)COC(=O)C2CCN(S(=O)(=O)c3ccccc3C(F)(F)F)CC2)c2ccccc2N1	i	i	11*	i	i
Cc1ccc(NC(=O)CN2CCc3ccccc3C2)cc1S(=O)(=O)N1CCOCC1	70*	i	i	i	-9*
CCCCc1nc2ccccc2c(NC(=O)CNC(C)(C)C)c1CCC	i	i	i	i	i
Cc1ccc(-c2nc(CS(=O)CC(=O)NCCCN3CC(C)CC(C)C3)c(C)o2)cc1 (stereo unspecified)	62*	i	i	i	i
COc1ccc(NC(=O)C2C3C=CC4(O3)C2C(=O)N(CCCN2CCCC(C)C2)C4C(=O)NC2CCCCC2)cc1 (stereo unspecified)	i	i	i	i	i
CCOc1ccc(-n2c(SCC(=O)O)nc3sc4c(c3c2=O)CCCC4)cc1	i	i	16*	i	i
S=C1NC(c2ccccc2)=NCN1c1ccc(Cl)cc1	i	i	10*	i	i
Cc1sc2ncnc(NC3CCN(Cc4ccccc4)CC3)c2c1C	193*	i	i	i	i
CCCCCCCOc1ccc(-c2ccc(C#N)cn2)cc1	i	i	i	i	i
C/C(=N\NC(=O)c1nnn(-c2nonc2N)c1CN(C)C)c1ccco1	i	i	i	i	i
CCCc1cnc(N2CCN(S(C)(=O)=O)CC2)nc1	i	i	i	i	i
O=c1[nH]c(NNC(=S)NC2CCCCC2)nc2c1C1(CCCC1)Cc1ccccc1-2	i	i	i	i	i
Cn1c(=O)c2c(nc(CN3CCN(C(c4ccccc4)c4ccccc4)CC3)n2CCCO)n(C)c1=O	i	i	13*	i	i
CCOC(=O)c1cc(C#N)c(Oc2ccc(F)cc2)nc1-c1ccccc1	i	i	i	i	-5*
COc1ccc(-c2nc(CS(=O)CC(=O)NCCCN3CC(C)CC(C)C3)c(C)o2)cc1OC (stereo unspecified)	104*	i	i	i	i
O=C(Nc1ccccc1)C1=C[C@H](c2ccccc2)C[C@H](OCc2ccc(CO)cc2)O1	i	i	12*	i	i
C=CCn1c(=N)c(C(=O)NCCCOC)cc2c(=O)n3ccccc3nc21	i	i	i	i	i
COc1ccc(C(=O)NCCS(=O)(=O)N2CCc3ccccc3C2)cc1OC	i	i	i	i	i
CCCN(CCC)CCCNC(=O)c1ccc2c(c1)N(CC)C(=O)c1ccccc1S2=O (stereo unspecified)	66*	i	i	i	i
COc1ccc(S(=O)(=O)NCC(=O)N(CC(=O)NCC2CCCO2)c2ccccc2C)cc1 (stereo unspecified)	i	i	i	i	i
S=C(NCCc1ccccc1)NCC(c1ccco1)N1CCCCC1 (stereo unspecified)	60*	i	i	i	i
C/C(=N\O)C(=O)OC1CC(C)CCC1C(C)C (stereo unspecified)	i	i	13*	i	i
CC1(C)Cc2nc3oc4c(=O)n(CC(=O)Nc5ccccc5)cnc4c3cc2CO1	i	i	i	i	-6*
COc1ccc2c(c1)cc1n2CCN=C1N	i	i	i	i	i
NN=C1c2cc([N+](=O)[O-])ccc2-c2ccc([N+](=O)[O-])cc21	i	i	18*	i	i
